Source: ChEMBL document CHEMBL3244059, “Synthesis and pharmacological activity of a phosphate ester of delta8-tetrahydrocannabinol” (J Med Chem, 1978)
Activity calls are given as the source filed them. The calls are words filed in the database; no cut-off is given here.

Legend:
Mus musculus [1] = assay: Potentiation of thiopental-induced sleep in iv dosed ddN mouse assessed as loss of righting reflex after 60 mins administered with saline; assay type: functional
Outline: (§1)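 Pretreatment given iv (saline solution or 1% Tween 80 suspension; vehicle controls for each), followed 30 or 60 min later by thiopental 80 mg/kg iv. Sleep measured as loss of righting reflex. Potentiation counted positive when sleeping time exceeded twice the matching control. Eight mice per dose; ED50 with confidence limits.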

Mus musculus [2] = assay: Hypothermic activity in ddN mouse assessed as reduction of rectal temperature at 20 mg/kg, iv after 2 hrs; assay type: functional
Outline: (§2)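 Rectal temperature taken with a thermistor thermometer after iv tail-vein dosing at 10 or 20 mg/kg (1% Tween 80 suspension or saline solution). Room held at 23 ± 1 °C; time course followed up to 5 h. Decline reported as mean ± SE of eight mice.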

[3] = Drug metabolism in mouse liver homogenates assessed as compound hydrolysis at pH 9.6 after 15 mins by spectrophotometric analysis in presence of alkaline phosphatase; assay type: ADME, tissue-based; details: read-out: Drug metabolism
Outline: (§3)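 Substrate (1.5 μmol) incubated at 37 °C with mouse liver homogenate (equivalent to 0.1 g liver) in 0.1 M glycine buffer pH 9.6 or 0.1 M acetate buffer pH 5.0. Sampled at 15, 30 and 60 min. Percent hydrolysis given as mean of duplicate determinations.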

Mus musculus [4] = assay: Acute toxicity in ddN mouse assessed as mortality up to 160 mg/kg, iv after 24 hrs; assay type: organism-based; parameters: dose 160 mg/kg, route intravenous; details: in vivo
Outline: (§4)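 Mice dosed iv via tail vein, 0.1 mL/10 g body weight; parent compound as suspension in 1% Tween 80, phosphate as solution in saline. Eight animals per dose.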

[5] = Drug metabolism in mouse liver homogenates assessed as compound hydrolysis at pH 5 after 15 mins by spectrophotometric analysis in presence of alkaline phosphatase; assay type: ADME, tissue-based; details: read-out: Drug metabolism; outline: as §3
[6] = Drug metabolism in mouse liver homogenates assessed as compound hydrolysis at pH 9.6 after 60 mins by spectrophotometric analysis in presence of alkaline phosphatase; assay type: ADME, tissue-based; details: read-out: Drug metabolism; outline: as §3
[7] = Drug metabolism in mouse liver homogenates assessed as compound hydrolysis at pH 5 after 60 mins by spectrophotometric analysis in presence of alkaline phosphatase; assay type: ADME, tissue-based; details: read-out: Drug metabolism; outline: as §3
Mus musculus [8] = assay: Cataleptogenic activity in iv dosed ddN mouse assessed as induction of catalepsy after 30 to 60 mins by bar test; assay type: functional
Outline: (§5)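 Catalepsy scored by a modified simple bar test at 30 and 60 min after iv tail-vein injection (0.1 mL/10 g; 1% Tween 80 suspension or saline solution). Eight mice per dose; vehicle controls. ED50 with 95% confidence limits at peak time.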

[9] = Drug metabolism in mouse liver homogenates assessed as compound hydrolysis at pH 9.6 after 30 mins by spectrophotometric analysis in presence of alkaline phosphatase; assay type: ADME, tissue-based; details: read-out: Drug metabolism; outline: as §3
Mus musculus [10] = assay: Potentiation of thiopental-induced sleep in iv dosed ddN mouse assessed as loss of righting reflex after 30 to 60 mins; assay type: functional; outline: as §1
Mus musculus [11] = assay: Hypothermic activity in ddN mouse assessed as reduction of rectal temperature at 10 mg/kg, iv after 2 hrs; assay type: functional; outline: as §2
[12] = Drug metabolism in mouse liver homogenates assessed as compound hydrolysis at pH 5 after 30 mins by spectrophotometric analysis in presence of alkaline phosphatase; assay type: ADME, tissue-based; details: read-out: Drug metabolism; outline: as §3
Mus musculus [13] = assay: Cataleptogenic activity in iv dosed ddN mouse assessed as induction of catalepsy after 60 mins by bar test; assay type: functional; outline: as §5
[14] = Acute toxicity in iv dosed ddN mouse assessed as mortality after 24 hrs; assay type: organism-based; details: in vivo; outline: as §4
Mus musculus [15] = assay: Cataleptogenic activity in iv dosed ddN mouse assessed as induction of catalepsy after 30 mins by bar test; assay type: functional, organism-based; outline: as §5
Mus musculus [16] = assay: Hypothermic activity in ddN mouse assessed as reduction of rectal temperature at 20 mg/kg, iv after 1 hr; assay type: functional; outline: as §2
Mus musculus [17] = assay: Hypothermic activity in ddN mouse assessed as reduction of rectal temperature at 10 mg/kg, iv after 1 hr; assay type: functional; outline: as §2
Mus musculus [18] = assay: Potentiation of thiopental-induced sleep in iv dosed ddN mouse assessed as loss of righting reflex after 60 mins administered with 1% Tween-80; assay type: functional, organism-based; outline: as §1

## CCCCCc1cc2c(c(OP(=O)([O-])[O-])c1)[C@@H]1CC(C)=CC[C@H]1C(C)(C)O2.[Na+].[Na+]
Mus musculus [1]
  Activity: 7%
Mus musculus [2]
  T: 5 °C
[3]
  metabolised at 0.25 h: 7.8%
Mus musculus [4]
  Activity: Non-toxic
[5]
  metabolised at 0.25 h: 15.3%
[6]
  metabolised at 1 h: 24.5%
[7]
  metabolised at 1 h: 29.2%
Mus musculus [8]
  ED50: 37 mg/kg
[9]
  metabolised at 0.5 h: 13.9%
Mus musculus [10]
  ED50: 17.5 mg/kg
Mus musculus [11]
  T: 2.4 °C
[12]
  metabolised at 0.5 h: 20.7%
Mus musculus [13]
  Activity: 10%

## CCCCCc1cc(O)c2c(c1)OC(C)(C)[C@@H]1CC=C(C)C[C@@H]21 [DELTA-8-TETRAHYDROCANNABINOL]
[14]
  LD50 at 24 h: 27.5 mg/kg
Mus musculus [15]
  Activity: Active
Mus musculus [8]
  ED50: 3.3 mg/kg
Mus musculus [16]
  T: 4.8 °C
Mus musculus [17]
  T: 3.8 °C
Mus musculus [10]
  ED50: 1.2 mg/kg
Mus musculus [18]
  Activity: Active

## O=[N+]([O-])c1ccc(OP(=O)(O)O)cc1 [p-NITROPHENYLPHOSPHATE]
[3]
  metabolised at 0.25 h: 21.5%
[5]
  metabolised at 0.25 h: 88.9%
[6]
  metabolised at 1 h: 73.6%
[7]
  metabolised at 1 h: 97.7%
[9]
  metabolised at 0.5 h: 36.4%
[12]
  metabolised at 0.5 h: 96.7%
